Data set [1] in a line: Half life in RPMI media at 10 uM by HPLC analysis. In kind it is physicochemical. Put shortly: (§1)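 Compound added from DMSO stock to pre-heated RPMI 1640 (1.8 mL) plus 0.2 mL human AB male serum or FBS, or to 2 mL RPMI alone, at final 1 or 10 μM. Samples analysed by HPLC at pH 9.5 (formic acid/ammonia in acetonitrile/water), with conversion taken from the substrate/internal standard peak ratio. Run in triplicate; half-lives ± SD.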

Data set [2] can be described thus: Half life in RPMI media at 10 uM by HPLC analysis in presence of fetal bovine serum. In kind it is ADME. The settings on record: cattle. A digest of the protocol:
as §1

The nature of data set [3]: Half life in RPMI media at 10 uM by HPLC analysis in presence of human blood serum. Format: ADME. A digest of the protocol: as §1
Data set [4] can be described thus: Selectivity ratio of IC50 for MEF to IC50 for human Jurkat T cells. Format: cell-based. As to conditions: mouse (MEF) and human (Jurkat T cells), read-out: Ratio IC50.
A short description of data set [5]: Selectivity ratio of IC50 for MEF to IC50 for human SK-MEL-2 cells. Format: cell-based. The settings on record: mouse (MEF) and human (SK-MEL-2 cells), MEF and SK-MEL-2 cells; read-out: Ratio IC50.
Another data set concerns MEF. Briefly: Antiproliferative activity against MEF after 72 hrs by MTT assay. As to conditions: Mus musculus. Format: cell-based.
Data set [6] in a line: Selectivity ratio of IC50 for MEF to IC50 for human HeLa cells. Format: cell-based. The settings on record: mouse (MEF) and human (HeLa cells), read-out: Ratio IC50.
Data set [7] deals with SK-MEL-2. Nature of the data set: Antiproliferative activity against human SK-MEL-2 cells after 72 hrs by MTT assay in presence of 5% FBS. In kind it is functional, cell-based. The settings on record: SK-MEL-2, 72 h. A digest of the protocol: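 SK-MEL2 grown with reduced serum (5% FBS) to slow proliferation. Compounds added in DMSO (0.1% final), followed by a 72 h MTT proliferation assay.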

Data set [8] in a line: Dissociation constant, pKa of the compound. Format: physicochemical.
Data set [9] concerns SK-MEL-2. Nature of the data set: Selectivity ratio of IC50 for human SK-MEL-2 cells in presence of 5% FBS to IC50 for human SK-MEL-2 cells in presence of 10% FBS. In kind it is functional.
For data set [10], the species on record is Oryctolagus cuniculus. Nature of the data set: Inhibition of cap-independent HCV-IRES-induced translation in rabbit reticulocyte lysate at 500 nM after 1.5 hrs by luciferase reporter gene assay. Format: functional. Put shortly:
(§2)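 Capped bicistronic reporter mRNA: cap-dependent firefly luciferase first cistron, HCV IRES-driven Renilla second cistron. Transcribed in vitro with SP6 from the BamHI-linearised plasmid. 200 ng RNA translated in rabbit reticulocyte lysate with 70 mM KCl, 2 mM DTT, RNasin and compound in DMSO (5% v/v final), 30 °C for 1.5 h. Dual luciferase readout. Duplicates, 4 independent assays, mean IC50 by curve fit.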

Data set [11] is described as follows: Binding affinity to eIF4A1/2 in rabbit reticulocyte lysate assessed as inhibition of cap-dependent translation after 1.5 hrs by dual luciferase reporter gene assay. Set-up: species or system Oryctolagus cuniculus. A digest of the protocol:
as §2

Data set [12] can be described thus: Antiproliferative activity against human Jurkat T cells after 72 hrs by MTT assay. Format: functional, cell-based. A digest of the protocol: (§3)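 HeLa and SK-MEL2 grown in DMEM, Jurkat in RPMI 1640, each with 10% FBS and penicillin-streptomycin, at 37 °C and 5% CO2. Adherent cells seeded at 2000/well and left to recover overnight; Jurkat seeded at 5000/well with no recovery. Compound added in DMSO (0.1% final), then 72 h incubation and MTT readout.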

Data set [13] relates to SK-MEL-2. Briefly: Antiproliferative activity against human SK-MEL-2 cells after 72 hrs by MTT assay in presence of 10% FBS. Format: functional, cell-based. The settings on record: SK-MEL-2, 72 h. Put shortly: as §3
The next data set deals with HeLa. Briefly: Antiproliferative activity against human HeLa cells after 72 hrs by MTT assay. In kind it is functional, cell-based. A digest of the protocol: as §3
The subject of a further data set is Jurkat. Briefly: Antiproliferative activity against human Jurkat T cells up to 10^4 nM after 72 hrs by MTT assay. Format: functional, cell-based. A digest of the protocol:
as §3

The test system of data set [14] is SK-MEL-2. Nature of the data set: Selectivity ratio of IC50 for human SK-MEL-2 cells in presence of 10% FBS to IC50 for human SK-MEL-2 cells in presence of 5% FBS. In kind it is functional.
Data set [15] is filed under the species Oryctolagus cuniculus. Briefly: Binding affinity to eIF4A1/2 in rabbit reticulocyte lysate assessed as cap-dependent translation at 500 nM after 1.5 hrs by dual luciferase reporter gene assay relative to control. Put shortly:
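Rabbit reticulocyte lysate translating the cap-dependent/HCV IRES dual-luciferase mRNA, with compound at 500 nM in DMSO (5% v/v final), 30 °C for 1.5 h. Cap-dependent luciferase expressed as % translation relative to DMSO control.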

Calls of active or inactive are those of the source. No cut-off for these calls is given here.

Regarding `CC(/C=C/C(C)=C/[C@@H]1Cc2nc(cs2)CCCCC(=O)O[C@@H](C)C/C(C)=C/C=C\C(=O)O1)=C\CN1CCCC1`, the t1/2 in data set [1] came out at 3.87 h; in data set [2], 14.8 h; in [3], 11.7 h. For the same compound, the selectivity ratio in [4], in data set [5] and in data set [6] was 4 each time. The IC50 in the data set with MEF is over 100 nM; in the data set with SK-MEL-2 [7], 154 nM; in data set [11] it was 54.8 nM; in data set [12], 25 nM; in the data set on SK-MEL-2 [13], 27 nM; in the data set with HeLa, 23 nM. Further, the pKa in data set [8] turned out to be 11. Also, the “Ratio IC50” value in the data set with SK-MEL-2 [9] came out at 6. For the same compound, in the data set listed under Oryctolagus cuniculus [10], the inhibition entry was “inactive”.

Consider `CC(/C=C/C(C)=C/[C@@H]1Cc2nc(cs2)CCCCC(=O)O[C@@H](C)C/C(C)=C/C=C\C(=O)O1)=C\CN1CCOCC1`, for which the t1/2 in data set [1] came out at 0.89 h; in data set [2] it was 9.23 h; in [3], 17.8 h. The selectivity ratio in [4], in data set [5] and in data set [6] was 5 throughout. In addition, the IC50 is over 2000 nM in the data set on MEF; 157 nM in the data set on SK-MEL-2 [7]; 72.2 nM in data set [11]; 320 nM in the data set on SK-MEL-2 [13]; 430 nM with HeLa. In data set [8], this compound came in with a pKa of 8.36. In the data set listed under Oryctolagus cuniculus [10], the inhibition entry is “inactive”. Also, in the data set with Jurkat, the outcome was inactive. For the same compound, in the data set on SK-MEL-2 [14], the “Ratio IC50” value is listed as 2.

With `CC(/C=C/C(C)=C/[C@@H]1Cc2nc(cs2)CCCCC(=O)O[C@@H](C)C/C(C)=C/C=C/C(=O)O1)=C\CN(C)C`, the Activity in the data set listed under Oryctolagus cuniculus [15] is 80%. Moreover, in the data set filed under Oryctolagus cuniculus [10], the inhibition result was “inactive”. Further, the IC50 in data set [11] was over 500 nM; in data set [12], over 10000 nM; with SK-MEL-2 [13] it was 950 nM; with HeLa it was 860 nM.

These data come from ChEMBL document CHEMBL3124904, “Second-generation derivatives of the eukaryotic translation initiation inhibitor pateamine A targeting eIF4A as potential anticancer agents” (Bioorg Med Chem, 2014).
